Tests used:
[1] = test system: MRC5; experiment: In vitro inhibitory activity on MRC5 fibroblast tissue cultures inoculated with virulent RH strain of Toxoplasma gondii; format: functional, cell-based; conditions: Homo sapiens
How it was run: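 Confluent MRC5 fibroblast monolayers inoculated with 2000 fresh RH tachyzoites; compounds added at various concentrations after 4 h, then 72 h further incubation. Eight uninfected and eight drug-free control wells per plate. Cold-methanol-fixed cultures assayed by ELISA with peroxidase-labelled anti-SAG-1 monoclonal antibody, read at 405 nm against uninfected blank. IC50 from linear regression of OD versus log concentration.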

[2] = test system: Plasmodium falciparum; experiment: In vitro inhibitory activity against chloroquine-resistant Plasmodium falciparum NF54-R in blood; format: functional, organism-based
[3] = test system: Plasmodium yoelii yoelii; experiment: In vitro inhibitory activity against hepatic stages of Plasmodium yoelii yoelii 265 BY; format: functional, organism-based

Row | Compound | IC50 [1] | IC50 [2] | IC50 [3]
1 | N[C@@H]1[C@H]2CN(c3nc4c(cc3F)c(=O)c(C(=O)O)cn4C3CC3)C[C@@H]12 [TROVAFLOXACIN4] | 1.68 µM | – | –
2 | COc1c(N2CCNC(C)C2)c(F)cc2c(=O)c(C(=O)O)cn(C3CC3)c12 (stereo not drawn) [GATIFLOXACIN] | 12.7 µM | 29 µM | –
3 | COc1c(N2C[C@@H]3CCCN[C@@H]3C2)c(F)cc2c(=O)c(C(=O)O)cn(C3CC3)c12 [MOXIFLOXACIN] | 10.9 µM | 45 µM | –
4 | N[C@@H]1[C@H]2CN(c3nc4c(cc3F)c(=O)c(C(=O)O)cn4-c3ccc(F)cc3F)C[C@@H]12 [TROVAFLOXACIN] | 0.96 µM | 22 µM | 74 µM

Source: ChEMBL document CHEMBL1148256, “Synthesis of new fluoroquinolones and evaluation of their in vitro activity on Toxoplasma gondii and Plasmodium spp” (Bioorg Med Chem Lett, 2004)
